MPTP block: blocks calcium-induced mitochondrial swelling; isolated mouse mitochondria, Ca2+ swelling absorbance, 30 min; inhibition, % at 10 µM; 360,000 compounds, 1.4% hits;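 active = inhibition of 50% or more, scaled per plate between neutral and stimulator controls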;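 also: 0% = DMSO wells given calcium and 100% = 1 mM EGTA wells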
DTT redox prof: compounds producing H2O2 with reducing agent – biochemical, NIH compound library profiling, artefact control for MLSCN library redox annotation, primary screen; DTT-dependent redox cycling H2O2, phenol red/HRP absorbance; 100% = 100 µM peroxide control, 0% = buffer; activation, % at 10 µM; 200,000 compounds, 0.03% hits; AID 878;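 active = activation of at least 50% relative to the plate's high and low controls in the primary single-dose screen; inactive = activation below 50%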;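 also: compound incubated with DTT at 0.8 mM final as the reducing agent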
T cruzi inh: blocks replication of Trypanosoma cruzi. T. cruzi beta-gal in NIH3T3, luminescence, 90 h. inhibition, % (no concentration beside the values). 300,000 compounds, 1.4% hits;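 active = mean inhibition across valid replicates above about 55%, limit read from the data; inconclusive = mean below that limit but half or more replicates reach it; inactive = mean below it, under half of replicates reach it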;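 also: signal also drops with host cell toxicity which is not excluded here; 0% = plate median of DMSO wells and 100% = zero luminescence signal; higher percent means less beta-gal luminescence so fewer parasites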
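Material: NIH/3T3 host cells with β-galactosidase reporter T. cruzi; Input: 5,000 host fibroblasts per well; Medium: DMEM, 2% fetal bovine serum; Compound: 50 nL DMSO compound solution per well; Schedule: 3 h host attachment, then at least 90 h co-culture; Detection: luminescent β-galactosidase signal after 60 min lysis.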
Hep lipid drop: modulators of hepatic lipid droplet formation | AID 1656 | 240,000 compounds, 0.4% hits | inhibition, % at 6.5 µM | AML12 mouse hepatocytes, oleate lipid droplets, BODIPY imaging;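 active = lipid droplet intensity inhibited by at least 50%, with more than 500 cells counted; inconclusive = wells with under 300 cells, treated as cytotoxic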
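Assay system: AML12 mouse liver cells | Compound dosing: One dose, 6.5 µM compound | Read-out basis: Droplet intensity reduction, % inhibition | Measured by: Fluorescence imaging, 20x objective, two fields per well | Schedule: Overnight treatment with compound plus oleate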
Lmaj promast: reduces viability of Leishmania major promastigotes; 200,000 compounds, 9% hits; resazurin fluorescence viability; inhibition, % at 10 µM; AID 1063; in the data active = inhibition above about 50%;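 also: promastigotes grown with compound for 44 hours at 28 °C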
Active calls of the source: *; ? = inconclusive; / = not tested or not shown. Many of the other results were omitted from the sample, so hits are more common in it than they were.

SMILES	MPTP block	DTT redox prof	T cruzi inh	Hep lipid drop	Lmaj promast
CCOC(=O)CSc1nc2sc3c(c2c(=O)n1C1CCCCC1)CCN(C)C3	-1.5	0.9	56.7*	-4.3	39.8
OC[C@@H]1CN(CCN2CCOCC2)C[C@H](n2cnc3c(Nc4ccccc4)ncnc32)O1	-0.5	/	/	/	/
CC(C)c1cccc(-c2csc(C(O)c3cccc(Cl)c3)n2)c1 (stereo unspecified)	2.2	/	/	/	/
CSc1ccccc1C(=O)NCc1ccccc1C	-0.6	-3.2	2.3	-5.6	3.3
CCCOc1ccc(C2=CSC3=NCCN23)cc1[N+](=O)[O-]	-0.4	/	21.7	-13.9	/
COc1ccc(NC(=S)N2CCCN(Cc3cc(C)ccc3C)C2)cc1	2.6	-0.3	32.7	1.5	55.5*
O=C1C=C(NCc2ccccc2)c2ccccc2C1=O	1.3	-0.3	38.9	0.2	96.7*
CC(NC(=O)/C(=C/c1ccc(OC(F)F)cc1)c1ccccc1)c1ccccc1 (stereo unspecified)	18.1	0.2	19.1	0.0	78.0*
N#Cc1c(NCCN)nc(NCc2ccccc2)c2c1CCN(Cc1ccccc1)C2	3.2	-0.6	/	/	97.0*
CCN(CC)CCN(C(=O)c1ccc(S(=O)(=O)N2CCCCC2)cc1)c1nc2cc3c(cc2s1)OCO3	-2.5	-0.7	62.8*	8.6	2.5
COc1ccc(CCNC(=O)[C@H](C)N2C(=O)N3CCc4c([nH]c5ccccc45)[C@@]3(C)C2=O)cc1	-0.5	/	61.6*	/	/
CN(C(=O)COC(=O)c1ccc(S(=O)(=O)N2CCOCC2)cc1)c1ccccc1	0.8	/	/	/	/
CCOC(=O)c1c(NC(NC(=O)C(C)C)C(Cl)(Cl)Cl)sc2c1CCC2 (stereo unspecified)	4.8	-0.6	15.8	27.3	86.0*
CC1=C(CC/C(C)=N/NC(N)=S)C(C)(C)CCC1	0.1	0.8	51.9	-13.5	100.0*
O=C(Cn1nnc(-c2ccccc2Cl)n1)N1CCN(S(=O)(=O)c2ccc(Cl)cc2)CC1	0.4	-0.4	9.6	/	98.7*
CCc1ccc(C(=O)Nc2cc(S(=O)(=O)N3CCOCC3)ccc2N2CCOCC2)cc1	-0.2	/	/	/	/
COCCNC(=O)/C(C#N)=C\c1ccc(CNS(=O)(=O)c2ccc(C)cc2)o1	1.4	0.2	3.2	-0.7	-4.2
CNC(=O)NC(=O)CSc1nc2sccc2c(=O)n1-c1ccccc1	-0.2	/	-14.6	-2.4	/
O=C(Nc1ccc(Cl)cc1F)C1CCN(S(=O)(=O)c2cccnc2)CC1	-1.5	-0.6	10.6	-15.6	72.6*
CC1Cc2cc(/C(O)=C3/C(=O)C(=O)N(CCCN4CCOCC4)C3c3ccc(C(C)C)cc3)ccc2O1 (stereo unspecified)	-0.6	/	-9.1	8.7	/
Cc1cccc(S(=O)(=O)c2c(N)n(Cc3ccco3)c3nc4ccccc4nc23)c1	9.6	-0.5	-16.0	/	77.7*
O=C(Nc1ccccc1C(=O)O)c1cc(S(=O)(=O)N2CCCCC2)c(Cl)cc1Cl	1.4	/	58.1*	-1.2	/
Cc1ccc(NC2=C/C(=N/S(=O)(=O)c3cccs3)c3ccccc3C2=O)cc1C	4.6	-0.7	-44.0	3.7	82.1*
CCc1nc2ccc(C(=O)Nc3cc(-c4ccccc4)ccc3OC)cn2c1N(C=O)CCC(C)C	0.5	/	/	/	/
O=C1C(Nc2cccc(O)c2)=C(N2CCCCC2)C(=O)c2ccccc21	1.1	-4.3	-13.6	/	97.7*
SMILES	MPTP block	DTT redox prof	T cruzi inh	Hep lipid drop	Lmaj promast
OC[C@@H]1CN(Cc2cccs2)C[C@H](n2cnc3c(N4CCN(c5ccccc5)CC4)ncnc32)O1	0.2	/	/	/	/
COc1ccc(N(CC(=O)Nc2cc(Cl)ccc2OC)S(=O)(=O)c2c(C)noc2C)cc1	4.8	-0.3	24.8	/	31.7
COCCn1c(SCc2ccc(OC)c(F)c2)nc2ccccc2c1=O	-0.5	-2.0	75.1*	-24.7	99.8*
CCN1CCc2c(C#N)c(NCc3ccccc3)nc(N(CC)CC)c2C1	1.4	5.0	81.7*	/	97.7*
COc1ccc(OCC(=O)Nc2ccc(NC(=O)c3ccccc3Cl)c(OC)c2)cc1	0.1	/	-0.4	-2.5	/
CCOc1ccc(NC(=O)Nc2c(C)n(C)n(-c3ccccc3)c2=O)cc1	0.8	/	0.1	-0.1	/
CSc1nsc(SCC(=O)Nc2cccc(NC(C)=O)c2)n1	0.8	/	-6.6	-12.5	/
COc1ccc(C(=S)N2CCCCCC2)cc1	0.2	2.3	-5.1	1.6	-1.7
CN1c2ccccc2C(C)(C)C12CC(c1cccc(S(=O)(=O)N3CCCC3)c1)=NO2 (stereo unspecified)	0.9	0.1	-9.1	-61.0	72.6*
COc1cccc(CNC(=O)CCCn2c(=S)[nH]c3cc4c(cc3c2=O)OCO4)c1	-0.3	/	6.3	12.0	/
Cc1csc(N/N=C/c2ccccn2)n1	0.7	-0.4	4.5	-58.9	94.6*
S=C(NCCc1ccccc1)NC1CC2CCC(C1)N2Cc1ccccc1 (stereo unspecified)	28.4	-0.7	17.7	-4.4	94.2*
COc1ccc(OC)c(N2Cc3ccccc3C2)c1	0.7	1.7	11.9	-19.3	-2.2
COc1ccc(O)c(CNn2c(-c3ccc(Br)cc3)nc3ccccc3c2=O)c1	4.7	-0.6	0.0	1.4	34.9
COc1ccc(N2CCN(C(CNC(=O)C(=O)NCCC3=CCCCC3)c3ccco3)CC2)cc1 (stereo unspecified)	3.9	1.1	15.9	1.3	86.2*
CCc1cccc(C)c1NC(=O)COC(=O)c1c2c(nc3ccccc13)/C(=C\c1cccs1)CCC2	4.6	1.9	58.8*	27.0	30.5
CCc1nnc(NS(=O)(=O)c2ccc(NC(=O)CCC(=O)OC)cc2)s1	0.6	/	4.1	1.7	/
CCOC(=O)N1CCC(NC2CCCCCCC2)CC1	0.1	-0.1	8.5	/	93.6*
c1ccc(CCCNCC2COc3ccccc3O2)cc1 (stereo unspecified)	-0.9	-2.1	-1.1	-9.6	91.1*
COc1ccccc1CNCC(O)(c1ccc(Cl)cc1)c1ccc(Cl)cc1	-0.7	-4.1	37.0	/	100.5*
CN(c1ccccc1)c1nc(N2CCCC2)nc(-n2ccnc2)n1	2.3	-5.5	12.5	/	95.0*
O=C(/C=C/[C@H]1O[C@@H](n2ccc(=O)[nH]c2=O)[C@H](O)[C@@H]1O)NCCCc1ccccc1	-2.3	/	/	/	/
Cc1ccc(C(=O)N(Cc2ccccc2)C(C)(C)C)cc1C	0.5	-0.4	8.0	-19.6	11.6
CCc1ccc(CN(C)C(=O)CCc2nnc(CCc3cccc(OC)c3)o2)nc1	-0.3	-0.7	0.0	-15.8	99.7*
COc1cccc(NC(=S)N2CCCC2)c1	-0.4	0.1	-13.8	-42.9	76.0*
SMILES	MPTP block	DTT redox prof	T cruzi inh	Hep lipid drop	Lmaj promast
CC(=O)c1ccc(NC(=O)N2CCN(c3cccc(Cl)c3)CC2)cc1	16.9	0.3	-0.4	-26.9	58.8*
CCn1nnnc1SCC(=O)N1c2ccccc2CCc2ccccc21	-1.8	-0.2	11.4	-2.5	53.3*
NNC(=O)c1ccc(NS(=O)(=O)c2ccc(Br)cc2)cc1	/	/	-4.2	-6.8	/
COc1c(F)c(F)c(C(=O)Nc2ccc(NC(=O)c3ccco3)cc2)c(F)c1F	0.6	0.2	-10.2	12.5	63.7*
O=C(Nc1ccc(F)c(Cl)c1)C1CCCN(c2cnccn2)C1 (stereo unspecified)	0.1	/	60.8*	-4.6	/
COc1ccc(NC(=O)C2CC(=O)N(c3ccccc3Cl)C2)c(OC)c1 (stereo unspecified)	-2.6	/	3.0	-15.6	/

Compound activity (PubChem BioAssay)
